The values that follow come from ChEMBL document CHEMBL6083194, “Discovery and evaluation of 3-(2-isocyanobenzyl)-1H-indole derivatives as potential quorum sensing inhibitors for the control of Pseudomonas aeruginosa infections in vitro” (RSC Med Chem, 2024).

The term MIC denotes the lowest concentration that inhibits growth of the organism. A high value points to weaker potency.

Assay [1] deals with Pseudomonas aeruginosa. In words: Inhibition of pyocyanin production in Pseudomonas aeruginosa PAO1 at 1/2 time MIC incubated for 18 hrs. The format is functional. The method in brief: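 Overnight PAO1 in LB diluted to OD600 = 0.05, subcultured 5–7 h to mid-log, rediluted to OD600 = 0.05. 5 mL with compound grown 18 h at 37 °C, 200 rpm. Supernatant extracted with 3 mL chloroform, back-extracted into 0.2 M HCl, absorbance at 520 nm.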

The test system of assay [2] is Pseudomonas aeruginosa. The assay is described as follows: Inhibition of biofilm formation in Pseudomonas aeruginosa PAO1 incubated for 24 hrs crystal violet staining based SEM assay. The class given is functional, organism-based.
Assay [3] relates to Pseudomonas aeruginosa. In words: Inhibition of rhamnolipid production in Pseudomonas aeruginosa PAO1 at 1/2 to 1/4 times MIC by orcinol method. The format is functional, organism-based. The gist of the method: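 Overnight PAO1 diluted 1:100 into LB with compound, 37 °C, 180 rpm; DMSO control. Supernatant (100 μL) mixed with 900 μL 0.19% orcinol in 53% H2SO4, heated 30 min at 80 °C, cooled, read at 421 nm.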

The test system of assay [4] is Pseudomonas aeruginosa. The assay is described as follows: Antibacterial activity against Pseudomonas aeruginosa PAO1 by serial dilution method. The class given is functional. The method in brief: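 PAO1 in LB, 37 °C. MIC by CLSI 2-fold serial dilution in Mueller–Hinton broth, inoculum 1–5 × 10^5 CFU mL−1, DMSO stocks. Growth curves: overnight culture diluted to OD600 = 0.05, subcultured to mid-log, rediluted to OD600 = 0.05, 3 mL with compound; OD620 read at 1, 3, 5, 7, 9, 11 and 24 h at 37 °C; DMSO negative control.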

Assay [5] concerns Pseudomonas aeruginosa. In words: Inhibition of biofilm formation in Pseudomonas aeruginosa PAO1 at 1/2 times MIC incubated for 24 hrs crystal violet staining based SEM assay. The format is functional.
Assay [6] can be described thus: Inhibition of quorum sensing system in Chromobacterium violaceum CV026. The method in brief:
(§1)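 Plate screen. CV026 grown overnight in LB with 50 μg ml−1 kanamycin; 15 μl seeded into 15 ml LB agar (1.0% agarose) containing 20 μM C4-HSL. PAO1 plates run in parallel. Test colonies inoculated by toothpick, incubated overnight at 37 °C. Ring of colourless viable cells around the colony scored as inhibition.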

Assay [7] can be described thus: Inhibition of quorum sensing system in Pseudomonas aeruginosa PAO1. The method in brief:
as §1

The test system of assay [8] is Pseudomonas aeruginosa. The assay is described as follows: Inhibition of biofilm formation in Pseudomonas aeruginosa PAO1 at 1/4 times MIC incubated for 24 hrs crystal violet staining based SEM assay. The class given is functional.

≈ marks a conversion by molar mass, not a printed value. Calls of active or inactive are those of the source. The calls are words filed in the database; no cut-off is given here.

As to `Cn1cc(Cc2ccccc2C#N)c2ccccc21`, the inhibition result in the assay on Pseudomonas aeruginosa [1] is “Active”. Moreover, the inhibition result in the assay on Pseudomonas aeruginosa [2] was “Dose-dependent-effect”.

`N#Cc1cc(F)ccc1Cc1c[nH]c2ccccc12`: the inhibition result with Pseudomonas aeruginosa [3] is “Active”. In addition, the MIC with Pseudomonas aeruginosa [4] was 48 µg/mL (≈ 192 µM). For the same molecule, the “inhibition (INH)” value in the assay on Pseudomonas aeruginosa [5] is recorded as 19%. Besides, the inhibition entry in assay [6] was “Active; Showed Higher Activity”; in the assay with Pseudomonas aeruginosa [1], “Active; Showed Higher Activity Than Positive Control Rsv”; in assay [7] it was “Active; Strong Inhibition Observed”; in the assay with Pseudomonas aeruginosa [2] it was “Dose-dependent-effect”.

With `CC(C)(C)OC(=O)n1c(-c2ccccc2)c(Cc2ccccc2C#N)c2ccccc21`, the inhibition entry was “Active; Showed Higher Activity Than Positive Control Rsv” in the assay with Pseudomonas aeruginosa [1] and “Dose-dependent-effect” in the assay on Pseudomonas aeruginosa [2].

For `N#Cc1ccc(Cl)cc1Cc1c[nH]c2ccccc12`, in the assay on Pseudomonas aeruginosa [5], the “inhibition (INH)” value worked out at 56%. The inhibition entry (with Pseudomonas aeruginosa [1]; in assay [7]) was “Active” in each case. In addition, the inhibition entry in the assay with Pseudomonas aeruginosa [2] was “Dose-dependent-effect”.

Consider `Cc1ccc2[nH]cc(Cc3ccccc3C#N)c2c1`, for which the “inhibition (INH)” value in the assay with Pseudomonas aeruginosa [5] amounted to 50%. For the same molecule, the inhibition entry (in assay [6]; in the assay with Pseudomonas aeruginosa [1]; in assay [7]) was “Active” in each case. Further, the inhibition result in the assay with Pseudomonas aeruginosa [2] is “Dose-dependent-effect”.

Regarding `N#Cc1ccccc1Cc1c[nH]c2cc(Cl)ccc12`, the “inhibition (INH)” value with Pseudomonas aeruginosa [5] is listed as 26%. Besides, the inhibition entry (with Pseudomonas aeruginosa [1]; in assay [7]) was “Active” throughout. For the same molecule, the inhibition entry in the assay on Pseudomonas aeruginosa [2] is “Dose-dependent-effect”.

As for `N#Cc1ccccc1Cc1c[nH]c2cc(Br)ccc12`, in the assay with Pseudomonas aeruginosa [5], the “inhibition (INH)” value is on record as 21%. In addition, in the assay on Pseudomonas aeruginosa [1], the inhibition result was “Active”. Also, the inhibition result with Pseudomonas aeruginosa [2] is “Dose-dependent-effect”.

Consider `N#Cc1ccc(F)cc1Cc1c[nH]c2ccccc12`, for which the inhibition entry (with Pseudomonas aeruginosa [3]; in assay [6]) was “Active” in each case. Further, inhibition of growth against Pseudomonas aeruginosa [4] (MIC) required 12 µg/mL (≈ 47.9 µM). For the same molecule, the “inhibition (INH)” value in the assay on Pseudomonas aeruginosa [5] came out at 19%. Moreover, the inhibition entry in the assay on Pseudomonas aeruginosa [1] is “Active; Showed Higher Activity Than Positive Control Rsv”; in assay [7], “Active; Strong Inhibition Observed”; in the assay with Pseudomonas aeruginosa [2], “Dose-dependent-effect”.

On to `CCOC(=O)C(C#N)c1c[nH]c2ccccc12` (centres undefined), for which the inhibition result (in assay [6]; in the assay with Pseudomonas aeruginosa [1]) was “Active” throughout. Also, the inhibition entry in the assay on Pseudomonas aeruginosa [2] is “Dose-dependent-effect”.

Take `Cc1cccc2[nH]cc(Cc3ccccc3C#N)c12`: the “inhibition (INH)” value in the assay on Pseudomonas aeruginosa [5] is 17%. Besides, the inhibition entry was “Active; Showed Higher Activity” in assay [6], “Active; Showed Higher Activity Than Positive Control Rsv” in the assay with Pseudomonas aeruginosa [1] and “Dose-dependent-effect” in the assay on Pseudomonas aeruginosa [2]. The inhibition entry in assay [7] was “Active”.

Take `N#Cc1cccc(F)c1Cc1c[nH]c2ccccc12`: the “inhibition (INH)” value with Pseudomonas aeruginosa [5] is 49%. For the same molecule, the inhibition entry was “Active; Showed Higher Activity” in assay [6], “Active; Strong Inhibition Observed” in assay [7] and “Dose-dependent-effect” with Pseudomonas aeruginosa [2]. Moreover, in the assay on Pseudomonas aeruginosa [1], the inhibition result is “Active”.

As for `N#CCCc1c[nH]c2ccccc12`, in the assay on Pseudomonas aeruginosa [8], the “inhibition (INH)” value is 9%. Besides, the inhibition entry was “Active; Showed Higher Activity” in assay [6], “Active; Strong Inhibition Observed” in assay [7] and “Dose-dependent-effect” with Pseudomonas aeruginosa [2]. The inhibition result in the assay with Pseudomonas aeruginosa [1] was “Active”.

On to `N#Cc1ccc(Br)cc1Cc1c[nH]c2ccccc12`, for which the “inhibition (INH)” value in the assay on Pseudomonas aeruginosa [5] is 21%. In addition, the inhibition result (in assay [6]; in the assay on Pseudomonas aeruginosa [1]; in assay [7]) was “Active” each time. Moreover, the inhibition result in the assay with Pseudomonas aeruginosa [2] was “Dose-dependent-effect”.

Take `Cc1[nH]c2ccccc2c1CCc1ccccc1C#N`: the inhibition result (in assay [6]; in the assay on Pseudomonas aeruginosa [1]) was “Active” in each case. The inhibition result is “Active; Strong Inhibition Observed” in assay [7] and “Dose-dependent-effect” with Pseudomonas aeruginosa [2].

`Cc1cccc(Cc2c[nH]c3ccccc23)c1C#N`: the “inhibition (INH)” value in the assay with Pseudomonas aeruginosa [5] turned out to be 27%. Further, the inhibition result in assay [6] is “Active; Showed Higher Activity”; in assay [7], “Active; Strong Inhibition Observed”; in the assay on Pseudomonas aeruginosa [2], “Dose-dependent-effect”. Further, the inhibition entry with Pseudomonas aeruginosa [1] was “Active”.

Turning to `Cc1ccc(Cc2c[nH]c3ccccc23)c(C#N)c1`, the entries for the “inhibition (INH)” value in the assay with Pseudomonas aeruginosa [5] and in the assay on Pseudomonas aeruginosa [1] were 1% and 60%, respectively. Besides, the inhibition entry in assay [7] is “Active; Strong Inhibition Observed”; with Pseudomonas aeruginosa [2], “Dose-dependent-effect”.

Consider `N#Cc1c(Cl)cccc1Cc1c[nH]c2ccccc12`, for which the “inhibition (INH)” value with Pseudomonas aeruginosa [5] turned out to be 1%. In addition, the inhibition result (in assay [6]; in the assay on Pseudomonas aeruginosa [1]) was “Active” throughout. Also, the inhibition result in assay [7] is “Active; Strong Inhibition Observed”; in the assay with Pseudomonas aeruginosa [2], “Dose-dependent-effect”.

Consider `Nc1ccccc1Cc1c[nH]c2ccccc12`, for which the inhibition entry is “Active; Showed Higher Activity” in assay [6], “Active; Showed Higher Activity Than Positive Control Rsv” in the assay with Pseudomonas aeruginosa [1] and “Dose-dependent-effect” with Pseudomonas aeruginosa [2].

On to `Cc1cccc2c(Cc3ccccc3C#N)c[nH]c12`, for which the “inhibition (INH)” value with Pseudomonas aeruginosa [5] is on record as 40%. The results for the inhibition entry (in assay [6]; in the assay on Pseudomonas aeruginosa [2]) were “Active; Showed Higher Activity” and “Dose-dependent-effect”, respectively. In addition, the inhibition result (in the assay with Pseudomonas aeruginosa [1]; in assay [7]) was “Active” in each case.

With `CC(c1ccccc1C#N)c1c[nH]c2ccccc12` (centres undefined), in the assay on Pseudomonas aeruginosa [1], the inhibition entry is “Active”. The inhibition result in assay [7] was “Active; Strong Inhibition Observed”; with Pseudomonas aeruginosa [2], “Dose-dependent-effect”.

On to `N#Cc1ccccc1Cc1ccccc1`, for which, in the assay on Pseudomonas aeruginosa [1], the inhibition result was “Active”. In addition, the inhibition result in the assay on Pseudomonas aeruginosa [2] was “Dose-dependent-effect”.

Turning to `N#Cc1ccccc1Cc1c[nH]c2cccc(F)c12`, in the assay with Pseudomonas aeruginosa [5], the “inhibition (INH)” value is 35%. In the assay on Pseudomonas aeruginosa [1], the inhibition result was “Active”. The inhibition result with Pseudomonas aeruginosa [2] was “Dose-dependent-effect”.

For `Cc1ccc2c(Cc3ccccc3C#N)c[nH]c2c1`, the “inhibition (INH)” value in the assay with Pseudomonas aeruginosa [5] was 7%. In addition, the inhibition result in assay [6] was “Active; Showed Higher Activity”; with Pseudomonas aeruginosa [1], “Active; Showed Higher Activity Than Positive Control Rsv”; in the assay with Pseudomonas aeruginosa [2] it was “Dose-dependent-effect”. The inhibition result in assay [7] is “Active”.

Consider `COc1cccc2[nH]cc(Cc3ccccc3C#N)c12`, for which the “inhibition (INH)” value in the assay with Pseudomonas aeruginosa [5] came out at 21%. Moreover, the inhibition entry in the assay on Pseudomonas aeruginosa [1] was “Active”. Further, the inhibition entry was “Active; Strong Inhibition Observed” in assay [7] and “Dose-dependent-effect” in the assay on Pseudomonas aeruginosa [2].

For the molecule `N#Cc1cccc(Cl)c1Cc1c[nH]c2ccccc12`, in the assay on Pseudomonas aeruginosa [3], the inhibition entry is “Active”. Also, the MIC in the assay with Pseudomonas aeruginosa [4] stood at 24 µg/mL (≈ 90 µM). The “inhibition (INH)” value in the assay with Pseudomonas aeruginosa [5] is 4%. For the same molecule, the inhibition entry is “Active; Showed Higher Activity” in assay [6], “Active; Showed Higher Activity Than Positive Control Rsv” in the assay with Pseudomonas aeruginosa [1], “Active; Strong Inhibition Observed” in assay [7] and “Dose-dependent-effect” in the assay with Pseudomonas aeruginosa [2].

Take `Cc1ccc(C#N)c(Cc2c[nH]c3ccccc23)c1`: the “inhibition (INH)” value in the assay on Pseudomonas aeruginosa [5] worked out at 24%. In addition, the inhibition result in the assay on Pseudomonas aeruginosa [1] was “Active”. Further, the inhibition result was “Active; Strong Inhibition Observed” in assay [7] and “Dose-dependent-effect” in the assay with Pseudomonas aeruginosa [2].

As for `CCc1ccccc1C#N`, in the assay on Pseudomonas aeruginosa [8], the “inhibition (INH)” value came out at 12%. The inhibition entry is “Active; Showed Higher Activity” in assay [6] and “Dose-dependent-effect” in the assay on Pseudomonas aeruginosa [2]. Further, in the assay on Pseudomonas aeruginosa [1], the inhibition entry was “Active”.

Regarding `CCOC(=O)C(C#N)Cc1c[nH]c2ccccc12` (centres undefined), the inhibition entry in the assay on Pseudomonas aeruginosa [1] was “Active”. Further, the inhibition entry in assay [7] was “Active; Strong Inhibition Observed”; with Pseudomonas aeruginosa [2], “Dose-dependent-effect”.

`N#Cc1ccccc1Cc1c[nH]c2ccc(Cl)cc12`: in the assay with Pseudomonas aeruginosa [5], the “inhibition (INH)” value came to 11%. The inhibition entry was “Active; Showed Higher Activity” in assay [6] and “Dose-dependent-effect” with Pseudomonas aeruginosa [2]. The inhibition result (in the assay with Pseudomonas aeruginosa [1]; in assay [7]) was “Active” throughout.

`Cc1c(Cc2ccccc2C#N)c2ccccc2n1C(=O)OC(C)(C)C`: the inhibition result with Pseudomonas aeruginosa [1] was “Active”. For the same molecule, the inhibition result in the assay on Pseudomonas aeruginosa [2] is “Dose-dependent-effect”.

Consider `Cc1[nH]c2ccccc2c1Cc1ccccc1C#N`, for which the “inhibition (INH)” value in the assay on Pseudomonas aeruginosa [5] is on record as 13%. The inhibition entry (in the assay with Pseudomonas aeruginosa [1]; in assay [7]) was “Active” each time. In the assay with Pseudomonas aeruginosa [2], the inhibition result is “Dose-dependent-effect”.

With `N#Cc1ccccc1Cc1c[nH]c2ccc(Br)cc12`, the “inhibition (INH)” value amounted to 39% with Pseudomonas aeruginosa [5] and 64% with Pseudomonas aeruginosa [1]. The inhibition entry is “Active; Showed Higher Activity” in assay [6], “Active; Strong Inhibition Observed” in assay [7] and “Dose-dependent-effect” in the assay on Pseudomonas aeruginosa [2].
